E-selectin induc = E-selectin induction in HUVECs, primary screen, imaging, HUVEC, immunofluorescence imaging, single point. P16581. normalized: neutral wells 0, TNF-alpha wells 100. activation, % at 7.58 µM. 260,000 tested, 0.37% active. AID 686992, 2013;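 active = mean E-selectin-positive cell signal at least 10% of the positive control, reached in at least 60% of replicates, without over 20% cell loss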
Target sequence (P16581 whole entry, looked up): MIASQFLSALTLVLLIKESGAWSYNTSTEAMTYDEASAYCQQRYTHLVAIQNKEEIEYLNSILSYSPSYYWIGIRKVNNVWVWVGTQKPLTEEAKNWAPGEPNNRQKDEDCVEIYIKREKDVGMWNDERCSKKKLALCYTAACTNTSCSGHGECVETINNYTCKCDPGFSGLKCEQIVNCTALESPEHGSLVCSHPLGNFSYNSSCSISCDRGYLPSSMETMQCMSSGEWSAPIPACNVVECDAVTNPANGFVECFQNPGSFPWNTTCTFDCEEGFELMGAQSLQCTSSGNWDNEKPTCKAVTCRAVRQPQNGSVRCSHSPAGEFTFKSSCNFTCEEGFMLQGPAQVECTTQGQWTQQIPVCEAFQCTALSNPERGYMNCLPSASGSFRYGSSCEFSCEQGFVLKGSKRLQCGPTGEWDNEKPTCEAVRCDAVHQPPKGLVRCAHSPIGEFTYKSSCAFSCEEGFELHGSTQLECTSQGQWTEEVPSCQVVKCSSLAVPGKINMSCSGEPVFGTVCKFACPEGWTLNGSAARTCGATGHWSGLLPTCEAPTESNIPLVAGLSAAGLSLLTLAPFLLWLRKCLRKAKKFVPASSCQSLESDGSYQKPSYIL
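Read-out basis: % PE-positive cells; Test system: HUVEC primary endothelial cells; Technique: immunofluorescence imaging; Dosing: single-point compound dose.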
Large screens that a line does not name were inactive. Many of the other results were omitted from the sample, so hits are more common in it than they were.

CC(C)NC(=O)N(C)C[C@H]1Oc2ccc(NC(=O)CCN3CCOCC3)cc2C(=O)N([C@H](C)CO)C[C@@H]1C	E-selectin induc 43
C[C@H]1CN([C@@H](C)CO)C(=O)c2cc(Br)cnc2O[C@H]1CN(C)C(=O)c1ccccc1F	none
CC(C)NC(=O)N(C)C[C@@H]1Oc2ccc(NC(=O)CCN3CCOCC3)cc2C(=O)N([C@@H](C)CO)C[C@H]1C	E-selectin induc 33
CCOc1cc(N2CCOCC2)c(OCC)cc1NC(=O)c1ccc(OC)cc1	none
CN(C1CCCCC1)S(=O)(=O)c1cn(C)c(=O)n(C)c1=O	E-selectin induc 29
C[C@@H]1CN([C@H](C)CO)C(=O)c2cc(NS(=O)(=O)c3ccccc3)ccc2O[C@H]1CN(C)S(=O)(=O)c1ccccc1	none
Cc1ccccc1NC(=O)c1cc[n+]([O-])cc1	E-selectin induc 41.3
CCOc1cc(N2CCOCC2)c(OCC)cc1NC(=O)c1ccc(S(=O)(=O)N2CC(C)OC(C)C2)cc1 (configuration not stated)	E-selectin induc 131
COc1ccc(S(=O)(=O)N(C)C[C@@H]2OCCCC[C@H](C)Oc3ccc(NC(=O)Nc4ccccc4)cc3C(=O)N([C@@H](C)CO)C[C@@H]2C)cc1	none
C[C@@H]1CN([C@H](C)CO)C(=O)c2cccc(NC(=O)C3CC3)c2O[C@H]1CN(C)Cc1ccc(-c2ccccc2)cc1	none
COc1ccc(N(C(=O)c2ccco2)C(C(=O)NC2CCCC2)c2ccncc2)cc1 (configuration not stated)	none
Cc1[nH]c(=O)c(C#N)cc1-c1ccncc1	E-selectin induc 58
CCC(C)NC(=O)c1cn(-c2cccc(OC)c2)c(=O)c2ccccc12 (configuration not stated)	none
O=C(c1ccccn1)N1CC(=O)N2[C@H](CO)[C@@H](c3ccc(C#Cc4ccccc4)cc3)[C@H]2C1	none
CCOc1ccc(NC(=O)CNC(=O)c2ccc(OC)cc2)cc1	E-selectin induc 73
O=C(C[C@@H]1CC[C@H]2[C@@H](COC[C@H](O)CN2Cc2nccs2)O1)NCc1ccc(-c2ccccc2)cc1	none
CCC(=O)Nc1ccc2c(c1)OC[C@@H](C)N(C(=O)c1cccnc1)C[C@H](C)[C@@H](OC)CN(C)C2=O	none
Cc1ccc(S(=O)(=O)Nc2ccc3c(c2)C(=O)N([C@@H](C)CO)C[C@H](C)[C@H](CN(C)Cc2ccc(Oc4ccccc4)cc2)O3)cc1	none
COC(=O)c1ccc(CN2CC(=O)N3[C@H](CO)[C@H](c4ccc(Br)cc4)[C@H]3C2)cc1	none
C[C@@H]1CN([C@@H](C)CO)C(=O)c2cccc(NC(=O)C3CC3)c2O[C@H]1CN(C)CC1CCCCC1	none
COC(CNC(=O)[C@H](Cc1ccccc1)N1Cc2ccccc2C1=O)OC	none
C[C@@H]1CN([C@H](C)CO)C(=O)c2cc(NC(=O)Cn3cnnn3)ccc2O[C@H]1CN(C)Cc1ccc2c(c1)OCO2	none
C[C@H](CO)N1C[C@H](C)[C@@H](CN(C)Cc2ccccc2)OCCCC[C@H](C)Oc2ccc(NC(=O)C3CCCCC3)cc2C1=O	none
C[C@@H]1CN([C@H](C)CO)C(=O)c2cc(NS(=O)(=O)c3ccc(F)cc3)ccc2O[C@@H]1CN(C)S(=O)(=O)c1cn(C)cn1	none
CO[C@H]1CC[C@@H]2CCOc3ccc(C#N)cc3C(=O)N(C)C[C@@H](C)C(=O)N(C)C[C@@H]1O2	none
CC(=O)N1CC[C@@H]2[C@@H](CO)N(C)c3ccc(-c4cccc(F)c4)cc3[C@@H]21	none
C[C@H]1CN([C@@H](C)CO)C(=O)c2cc(NC(=O)Cn3cnnn3)ccc2O[C@H]1CN(C)Cc1ccc(Oc2ccccc2)cc1	E-selectin induc 139
O=C(C[C@@H]1C[C@@H]2c3cc(NC(=O)Cc4ccncc4)ccc3O[C@@H]2[C@H](CO)O1)NCc1ccc2c(c1)OCO2	none
C[C@H](CO)N1C[C@H](C)[C@H](CN(C)C(=O)Nc2ccc3c(c2)OCO3)Oc2c(NC(=O)c3ccncc3)cccc2C1=O	none
C[C@H]1CN([C@@H](C)CO)C(=O)c2cc(NC(=O)Cn3cnnn3)ccc2O[C@H]1CN(C)C(=O)Nc1ccc(F)cc1	none
C[C@@H]1CN([C@H](C)CO)C(=O)c2cccc(NC(=O)Nc3ccc4c(c3)OCO4)c2O[C@@H]1CN(C)C(=O)Nc1ccc(C(F)(F)F)cc1	E-selectin induc 60
C[C@H](CO)N1C[C@H](C)[C@@H](CN(C)C(=O)Nc2ccc(F)cc2)Oc2ccc(NC(=O)c3ccncc3)cc2CC1=O	none
COCC(=O)Nc1ccc2c(c1)C(=O)N(C)C[C@H](OC)[C@H](C)CN(CC1CCCCC1)[C@H](C)CO2	none
COCCNC(=O)C[C@H]1CC[C@@H]2[C@H](COC[C@H](O)CN2S(=O)(=O)c2ccccc2C)O1	none
Nc1nc(Nc2ccccc2)sc1C(=O)c1ccccc1	none
CCCNC(=O)N1[C@H](CO)[C@@H](c2ccc(C3=CCCC3)cc2)[C@@H]1CNC(=O)CC	none
C[C@@H]1CCCCO[C@@H](CN(C)C(=O)NC2CCCCC2)[C@@H](C)CN([C@@H](C)CO)C(=O)c2cc(NC(=O)Nc3ccc(C(F)(F)F)cc3)ccc2O1	none
C[C@@H]1CN([C@H](C)CO)C(=O)Cc2cc(NC(=O)c3ccncc3)ccc2O[C@@H]1CN(C)S(C)(=O)=O	none
C[C@@H]1CN([C@@H](C)CO)C(=O)c2cc(N(C)C)ccc2O[C@@H](C)CCCCO[C@@H]1CN(C)S(=O)(=O)c1ccccc1	none

Assay outcomes as filed in PubChem.
